Converted amounts (≈) assume the structure as drawn.

Consider three compounds from ChEMBL document CHEMBL1125042, “Hypolipidemic activity of rifamycin derivatives” (J Med Chem, 1990).

The test system of experiment [1] is Rattus norvegicus. Nature of the experiment: Hypolipidemic activity was determined in male rats, cholesterol was determined in high-density lipoproteins at 100 mg/kg. It is filed as functional, organism-based. On the set-up: dose 100 mg/kg. An outline of the steps:
(§1)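 Groups of eight male Wistar rats (200–230 g) dosed orally in PEG 400, either daily for 7 days (killed 24 h after the last dose) or for 4 days with a second dose on day 4 (killed 16 h later). Fasted 16 h. Paired sera pooled, lipoproteins separated by ultracentrifugation (1.006 and 1.040 g/cm³), HDL taken as the infranatant. Cholesterol measured enzymatically; % vs vehicle, mean ± SEM of four pools.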

Experiment [2] concerns Rattus norvegicus. Put plainly: Hypolipidemic activity was determined in male rats, cholesterol was determined in high-density lipoproteins at 30 mg/kg. The format is functional, organism-based. Also on record: dose 30 mg/kg. An outline of the steps:
as §1

Experiment [3] relates to Rattus norvegicus. Nature of the experiment: Hypolipidemic activity was determined in male rats, cholesterol was determined in low-density lipoproteins at 100 mg/kg. The format is functional, organism-based. On the set-up: dose 100 mg/kg. Put shortly:
as §1

For experiment [4], the species on record is Rattus norvegicus. The note with it: 30 mg/kg.
Experiment [5] has as its system Rattus norvegicus. Put plainly: Hypolipidemic activity was determined in male rats, and serum cholesterol level was determined at 100 mg/kg.
In experiment [6] the test system is Rattus norvegicus. Nature of the experiment: Hypolipidemic activity was determined in male rats, and low-density lipoprotein level was determined at 30 mg/kg.
Experiment [7] has as its system Rattus norvegicus. Nature of the experiment: Compound was tested for hypolipidemic activity in male rats, cholesterol level was determined in serum at 30 mg/kg. It is filed as functional, organism-based. On the set-up: dose 30 mg/kg. An outline of the steps:
(§2)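 Male Wistar rats (200–230 g), eight per group, were dosed orally in PEG 400 at 8 a.m. for 4 days, plus a second dose at 4 p.m. on day 4. Rats were fasted 16 h and killed 16 h after the last dose. Sera from pairs of rats were pooled. LDL (up to 1.040 g/cm³) was separated by ultracentrifugation and the HDL infranatant taken. Cholesterol was measured enzymatically. Results are % versus vehicle control, mean ± SEM of four pools, Student's t test.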

Experiment [8] has as its system Rattus norvegicus. Put plainly: Compound was tested for hypolipidemic activity in male rats, cholesterol was determined in serum at 100 mg/kg. The format is functional. An outline of the steps:
as §2

The subject of experiment [9] is Rattus norvegicus. Nature of the experiment: Hypolipidemic activity was determined in male rats, and high-density lipoprotein level was determined at 100 mg/kg. It is filed as functional. Put shortly: as §2
Experiment [10] relates to Rattus norvegicus. Nature of the experiment: Hypolipidemic activity was determined in male rats, and low-density lipoprotein level was determined at 100 mg/kg. The format is functional. An outline of the steps:
as §2

For experiment [11], the system named is Staphylococcus aureus. Put plainly: Antibacterial activity against Staphylococcus aureus 10B. It is filed as functional. Put shortly:
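Agar dilution on DST agar with 2-fold drug dilutions. Inoculum of 10⁴ viable S. aureus 10B was taken from liquid-nitrogen stock, thawed 30 min and not subcultured. It was applied by multipoint replicator and incubated overnight at 37 °C. MIC is the lowest concentration inhibiting growth relative to control cultures.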

Turning to `O=C(O)c1cccnc1`, the Serum HDL-cholesterol in [1] is -13%; in experiment [2], -1%. Moreover, the Serum LDL-cholesterol in [3] was -52%; in experiment [6], -32%. For the same compound, the Serum cholesterol in experiment [4] was -6%; in experiment [5], -10%.

In the case of `CCOC(=O)C(C)(C)Oc1ccc(Cl)cc1`, the Serum HDL-cholesterol is -34% in experiment [1] and -13% in experiment [2]. Besides, the Serum LDL-cholesterol is 14% in [3] and -8% in experiment [6]. Further, the Serum cholesterol in experiment [7] is -15%; in experiment [5], -30%.

As for `CO[C@H]1/C=C/O[C@@]2(C)Oc3c(C)c(O)c4c(O)c(c(/C=N/N5CCN(C)CC5)c(O)c4c3C2=O)NC(=O)/C(C)=C\C=C\[C@H](C)[C@H](O)[C@@H](C)[C@@H](O)[C@@H](C)[C@H](OC(C)=O)[C@@H]1C` [RIFAMPIN], the results for the Activity in [8], in [9] and in [10] were -30%, -27% and -31%, respectively. For the same compound, the MIC in [11] stood at 3 ng/mL (≈ 3.65 nM).

Broadly, the MIC is the least concentration at which growth counts as inhibited. The low end stands for inhibition by little substance, the high end for a need for much substance.
